Measurements collected from several papers.
CDKL1: Cyclin-dependent kinase-like 1 (CDKL1, Homo sapiens, UniProt Q00532)
ULK1: Serine/threonine-protein kinase ULK1 (ULK1, Homo sapiens, UniProt O75385)
MAP3K11: Mitogen-activated protein kinase kinase kinase 11 (MAP3K11, Homo sapiens, UniProt Q16584)

Cc1ccc(NC(=O)c2ccc(C)c(C(F)(F)F)c2)cc1C#Cc1nn(C2CCC(O)CC2)c2ncnc(N)c12 (centres unmarked) — remaining signal (Hepatocyte growth factor receptor (MET, Homo sapiens, UniProt P08581, Y1230H); cell-free assay; 10 µM): 123%
N#CC1c2c([nH]c3c(Cl)c(Cl)ccc23)C(=O)NC12CCCCC2 (racemic) — ΔTm (CDKL1; thermal stability, DSF; 10 µM): 0.2 °C
O=C(NCCCNc1nc(Nc2cccc(CN3CCOCC3)c2)ncc1C1CC1)C1CCC1 — remaining activity (ULK1; enzyme activity, inhibitor, radiometric; 1 µM): 9%
Cc1cnc(NC2CCOCC2)nc1-n1cnc(C(=O)NC(CN)c2cc(F)cc(Cl)c2)c1 (centres unmarked) — remaining activity (Mitogen-activated protein kinase 1 (Mapk1, Mus musculus, UniProt P63085); enzyme activity, inhibitor, radiometric; 1 µM): 1%
CCN1CCN(Cc2ccc(NC(=O)c3ccc(C)c(Oc4ccnc5[nH]ccc45)c3)cc2C(F)(F)F)CC1 — inhibition (Eukaryotic elongation factor 2 kinase (EEF2K, Homo sapiens, UniProt O00418); target engagement in cells, inhibitor, chemoproteomics; A-375; 50 nM): -13.9%
NS(=O)(=O)c1ccc(CNc2ccnc(Nc3cccc(CN4CCOCC4)c3)n2)cc1 — remaining activity (MAP3K11; enzyme activity, inhibitor, radiometric; 1 µM): 95%
Cn1c2c(c3ccc(Cl)c(Cl)c31)C(C#N)C1(CCOCC1)NC2=O (centres unmarked) — ΔTm (CDKL1; thermal stability, DSF; 10 µM): -0.1 °C
O=S1(=O)O[C@@H]2[C@H](O)[C@@H](O)[C@H](O)[C@@H](CO)[C@@H]2O1 — kinact/KI (Lysosomal alpha-glucosidase (GAA, Homo sapiens, UniProt P10253); enzyme activity, inhibitor; pH 4.8): 1070 M⁻¹ s⁻¹
Cc1cc(NC(=O)c2cccc3cc(-c4cccc5[nH]nc(N)c45)ccc23)ccc1F — activity vs control (Hepatocyte growth factor receptor (MET, Homo sapiens, UniProt P08581, D1228H); enzyme activity, inhibitor; 0.1 µM): 145%
Cn1c2c(c3ccc(Cl)c(Cl)c31)C(C#N)C(C)(C)NC2=O (centres unmarked) — ΔTm (CDKL1; thermal stability, DSF; 10 µM): 0 °C
NS(=O)(=O)c1ccc(CNc2nc(Nc3cccc(NC(=O)N4CCCC4)c3)ncc2C2CC2)cc1 — remaining activity (MAP3K11; enzyme activity, inhibitor, radiometric; 1 µM): 72%
CC1(C)NC(=O)c2[nH]c3c(Cl)c(Cl)ccc3c2C1C#N (centres unmarked) — ΔTm (CDKL1; thermal stability, DSF; 10 µM): 0 °C
Cc1nn(CC(F)(F)F)cc1Nc1ncc(C2CC2)c(NCCc2c[nH]cn2)n1 — remaining activity (ULK1; enzyme activity, inhibitor, radiometric; 1 µM): 78%
FC(F)(F)Oc1cccc(-c2cnc3ccc(-c4ccncc4)nn23)c1 — activity vs control (Mitogen-activated protein kinase kinase kinase 1 (MAP3K1, Homo sapiens, UniProt Q13233); enzyme activity, inhibitor, radiometric; 5 µM): 94%
Nc1ncnc2occ(-c3ccc(NC(=O)Nc4cc(C(F)(F)F)ccc4F)cc3)c12 — remaining signal (Myosin-IIIa (MYO3A, Homo sapiens, UniProt Q8NEV4); cell-free assay; 20 µM): 0.05%
Cn1c2c(Cl)c(Cl)ccc2c2cc[nH]c(=O)c21 — ΔTm (CDKL1; thermal stability, DSF; 10 µM): -0.1 °C
CN1CCc2cc(Nc3ncc(C4CC4)c(NCCCNC(=O)C4CCC4)n3)ccc2C1 — remaining activity (ULK1; enzyme activity, inhibitor, radiometric; 1 µM): 1%
